Measured values: ChEMBL document CHEMBL3425427, “Pyrido[4,3-e][1,2,4]triazolo[4,3-a]pyrazines as Selective, Brain Penetrant Phosphodiesterase 2 (PDE2) Inhibitors” (ACS Med Chem Lett, 2015)
In brackets after ≈: the same amount, converted by molar mass.

Legend:
[1] = Drug metabolism in rat liver microsomes at 1 uM incubated for 15 mins at 37 degC; assay type: ADME; settings: read-out: Drug metabolism
Method in brief: (§1)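 Compound at 1 μM incubated 15 min at 37 °C with human or rat liver microsomes; read-out is percent metabolized.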

[2] = Drug metabolism in human liver microsomes at 1 uM incubated for 15 mins at 37 degC; assay type: ADME; settings: read-out: Drug metabolism; method in brief: as §1
[3] = Drug level in Sprague-Dawley rat brain homogenates at 10 mg/kg, sc after 1 hr; assay type: ADME, organism-based; parameters: dose 10 mg/kg, route subcutaneous; settings: read-out: Drug uptake
Method in brief: (§2)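 Fed male Sprague-Dawley rats, n = 2 per time point, given 10 mg/kg s.c. in 20% HPβCD at pH 3.5−4. Brain and plasma levels taken 1 h after dosing; brain-to-plasma ratio computed from these.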

[4] = Unbound fraction in Sprague-Dawley rat brain homogenates at 10 mg/kg, sc after 5 hrs at 37 degC by rapid equilibrium dialysis; assay type: ADME, organism-based; parameters: dose 10 mg/kg, route subcutaneous; settings: brain homogenate
Method in brief: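 Unbound fraction measured in rat brain homogenate by rapid equilibrium dialysis, 5 h incubation at 37 °C.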

[5] = biological target: T1, cAMP and cAMP-inhibited cGMP 3',5'-cyclic phosphodiesterase 10A (Rattus norvegicus, UniProt Q9QYJ6); assay: Inhibition of 6-His-tagged rat recombinant PDE10A expressed in Sf9 cells using [3H]cAMP incubated for 60 mins by scintillation proximity assay
T1 sequence (Q9QYJ6 whole entry): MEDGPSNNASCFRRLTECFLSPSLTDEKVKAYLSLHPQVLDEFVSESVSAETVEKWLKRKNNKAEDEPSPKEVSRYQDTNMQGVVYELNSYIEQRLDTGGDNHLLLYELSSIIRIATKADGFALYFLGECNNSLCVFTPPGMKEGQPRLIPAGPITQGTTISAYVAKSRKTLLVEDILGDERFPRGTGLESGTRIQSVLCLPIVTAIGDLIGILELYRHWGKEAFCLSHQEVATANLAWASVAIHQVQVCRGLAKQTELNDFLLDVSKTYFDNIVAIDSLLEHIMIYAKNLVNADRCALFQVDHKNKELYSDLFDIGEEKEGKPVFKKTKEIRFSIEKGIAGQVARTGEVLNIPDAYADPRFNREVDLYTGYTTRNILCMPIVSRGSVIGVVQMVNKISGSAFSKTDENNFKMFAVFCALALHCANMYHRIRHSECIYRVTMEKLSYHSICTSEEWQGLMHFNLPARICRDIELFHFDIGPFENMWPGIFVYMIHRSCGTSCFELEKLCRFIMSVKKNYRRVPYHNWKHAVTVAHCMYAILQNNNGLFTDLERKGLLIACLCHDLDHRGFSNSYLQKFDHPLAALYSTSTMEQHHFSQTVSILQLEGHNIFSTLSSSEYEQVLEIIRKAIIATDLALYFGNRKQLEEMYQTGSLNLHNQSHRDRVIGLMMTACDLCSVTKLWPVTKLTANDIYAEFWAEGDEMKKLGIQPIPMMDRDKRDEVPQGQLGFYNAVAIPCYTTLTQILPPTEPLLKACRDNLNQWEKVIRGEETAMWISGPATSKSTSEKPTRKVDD

[6] = Ratio of drug level in brain to plasma of Sprague-Dawley rat at 10 mg/kg, sc after 1 hr; assay type: ADME, organism-based; parameters: dose 10 mg/kg, route subcutaneous; settings: read-out: BPR; method in brief: as §2
[7] = Drug formulatability in 20% HPbetaCD at pH >3.5 buffer; assay type: physicochemical; settings: 20% HPbetaCD in buffer at pH >3.5; read-out: Activity
[8] = Solubility in pH 7.4 buffer; assay type: physicochemical
CYP2C19 = CYP2C19 (Homo sapiens, UniProt P33261); assay: Inhibition of CYP2C19 (unknown origin) at 5 uM; assay type: ADME
CYP2C9 = CYP2C9 (Homo sapiens, UniProt P11712); assay: Inhibition of CYP2C9 (unknown origin) at 5 uM; assay type: ADME
Salmonella typhimurium = assay: Genotoxicity in Salmonella typhimurium at 125 ug/ml by AMES-2 test; assay type: toxicity, organism-based; settings: salmonella enterica subsp. enterica serovar typhimurium
Method in brief: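 Colorimetric AMESII bacterial mutagenicity kit, adapted; compound tested at 125 μg/mL.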

[9] = biological target: Dual 3',5'-cyclic-AMP and -GMP phosphodiesterase 11A (Homo sapiens, UniProt Q9HCR9); assay: Inhibition of full length human PDE11A4 expressed in HEK cells by scintillation proximity assay; parameters: species or system HEK293
[10] = biological target: 3',5'-cyclic-AMP phosphodiesterase 4D (Homo sapiens, UniProt Q08499); assay: Inhibition of 6-His-tagged human recombinant PDE4D3 expressed in Sf9 cells by scintillation proximity assay
[11] = Dissociation constant, pKa of the compound; assay type: physicochemical
CYP2D6 = CYP2D6 (Homo sapiens, UniProt P10635); assay: Inhibition of CYP2D6 (unknown origin) at 5 uM; assay type: ADME
[12] = Oral bioavailability in Sprague-Dawley rat at 10 mg/kg; assay type: ADME, organism-based; settings: in vivo
Method in brief: (§3)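 Male Sprague-Dawley rats, fed; n = 3 per time point. Dosed 2.5 mg/kg i.v. or 10 mg/kg p.o.; plasma PK parameters derived from both routes.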

CYP3A4 = CYP3A4 (Homo sapiens, UniProt P08684); assay: Inhibition of CYP3A4 (unknown origin) at 5 uM; assay type: ADME
[13] = biological target: cGMP-inhibited 3',5'-cyclic phosphodiesterase 3B (Homo sapiens, UniProt Q13370); assay: Inhibition of human PDE3B by scintillation proximity assay
[14] = Half life in Sprague-Dawley rat at 10 mg/kg, po; assay type: ADME, organism-based; parameters: dose 10 mg/kg, route oral; settings: in vivo; method in brief: as §3
[15] = Volume of distribution at steady state in Sprague-Dawley rat at 2.5 mg/kg, iv; assay type: ADME, organism-based; parameters: dose 2.5 mg/kg, route intravenous; settings: in vivo, read-out: Vdss; method in brief: as §3
[16] = AUC (0 to infinity) in Sprague-Dawley rat at 2.5 mg/kg, iv; assay type: ADME, organism-based; parameters: dose 2.5 mg/kg, route intravenous, time infinity; settings: plasma
[17] = Cmax in Sprague-Dawley rat at 10 mg/kg, po; assay type: ADME, organism-based; parameters: dose 10 mg/kg, route oral; settings: in vivo; method in brief: as §3
Rattus norvegicus = assay: In vivo PDE2 occupancy in Wistar rat assessed as inhibition of specific binding of [3H]-4-((1-(5-butoxypyridin-3-yl)-4-methyl-[1,2,4]triazolo[4,3-a]quinoxalin-8-yl)methyl)morpholine radiotracer and pre-treated with 2.5 mg/kg, sc PDE10 inhibitor MP10
[18] = AUC (0 to infinity) in Sprague-Dawley rat at 10 mg/kg, po; assay type: ADME, organism-based; parameters: time infinity, dose 10 mg/kg, route oral; settings: plasma
[19] = Solubility in pH 3.9 buffer with 20% HPbetaCD; assay type: physicochemical
[20] = Dissociation constant, pKa of the compound at 25 degC by potentiometric titration method; assay type: physicochemical
[21] = Clearance in Sprague-Dawley rat at 2.5 mg/kg, iv; assay type: ADME, organism-based; parameters: dose 2.5 mg/kg, route intravenous; settings: in vivo; method in brief: as §3
[22] = Apparent volume of distribution in Sprague-Dawley rat at 2.5 mg/kg, iv; assay type: ADME, organism-based; parameters: dose 2.5 mg/kg, route intravenous; settings: in vivo, read-out: Vz; method in brief: as §3
[23] = Initial plasma concentration in Sprague-Dawley rat at 2.5 mg/kg, iv; assay type: ADME, organism-based; parameters: dose 2.5 mg/kg, route intravenous; method in brief: as §3
[24] = Tmax in Sprague-Dawley rat at 10 mg/kg, po; assay type: ADME, organism-based; parameters: dose 10 mg/kg, route oral; settings: in vivo; method in brief: as §3
CYP1A2 = biological target: T2, CYP1A2 (Homo sapiens, UniProt P05177); assay: Inhibition of CYP1A2 (unknown origin) at 5 uM; assay type: ADME
T2 sequence (P05177 whole entry): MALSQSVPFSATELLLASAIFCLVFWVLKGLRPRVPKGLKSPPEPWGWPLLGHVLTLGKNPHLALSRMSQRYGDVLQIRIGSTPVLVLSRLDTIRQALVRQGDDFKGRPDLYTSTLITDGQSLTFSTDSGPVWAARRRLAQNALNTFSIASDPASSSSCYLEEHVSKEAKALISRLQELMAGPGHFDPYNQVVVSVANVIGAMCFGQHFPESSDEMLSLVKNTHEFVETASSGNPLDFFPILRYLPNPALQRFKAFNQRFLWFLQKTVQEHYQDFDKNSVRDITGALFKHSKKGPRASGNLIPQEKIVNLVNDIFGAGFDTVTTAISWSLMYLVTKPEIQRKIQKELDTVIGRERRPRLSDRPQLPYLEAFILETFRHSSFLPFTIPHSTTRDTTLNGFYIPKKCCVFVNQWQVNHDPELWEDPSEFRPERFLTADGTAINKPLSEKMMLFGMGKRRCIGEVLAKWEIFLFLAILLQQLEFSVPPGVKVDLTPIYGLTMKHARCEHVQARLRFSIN

[25] = biological target: High affinity 3',5'-cyclic-AMP phosphodiesterase 7A (Homo sapiens, UniProt Q13946); assay: Inhibition of 6-His-tagged human recombinant PDE7A1 expressed in Sf9 cells by scintillation proximity assay
[26] = Kinetic solubility in pH 7.4 buffer incubated for 4 hrs; assay type: physicochemical; settings: read-out: Kinetic_solubility
[27] = biological target: High affinity cGMP-specific 3',5'-cyclic phosphodiesterase 9A (Homo sapiens, UniProt O76083); assay: Inhibition of 6-His-tagged human recombinant PDE9A1 expressed in Sf9 cells by scintillation proximity assay
Phosphodiesterase 6 = assay: Inhibition of human PDE6AB by scintillation proximity assay; assay type: protein assay
[28] = biological target: cGMP-specific 3',5'-cyclic phosphodiesterase (Homo sapiens, UniProt O76074); assay: Inhibition of 6-His-tagged human recombinant PDE5A3 expressed in Sf9 cells by scintillation proximity assay
[29] = biological target: Dual specificity calcium/calmodulin-dependent 3',5'-cyclic nucleotide phosphodiesterase 1A (Homo sapiens, UniProt P54750); assay: Inhibition of human PDE1A by scintillation proximity assay
[30] = Half life in Sprague-Dawley rat at 2.5 mg/kg, iv; assay type: ADME, organism-based; parameters: dose 2.5 mg/kg, route intravenous; settings: in vivo; method in brief: as §3

Sequence of High affinity 3',5'-cyclic-AMP phosphodiesterase 7A (Q13946 whole entry): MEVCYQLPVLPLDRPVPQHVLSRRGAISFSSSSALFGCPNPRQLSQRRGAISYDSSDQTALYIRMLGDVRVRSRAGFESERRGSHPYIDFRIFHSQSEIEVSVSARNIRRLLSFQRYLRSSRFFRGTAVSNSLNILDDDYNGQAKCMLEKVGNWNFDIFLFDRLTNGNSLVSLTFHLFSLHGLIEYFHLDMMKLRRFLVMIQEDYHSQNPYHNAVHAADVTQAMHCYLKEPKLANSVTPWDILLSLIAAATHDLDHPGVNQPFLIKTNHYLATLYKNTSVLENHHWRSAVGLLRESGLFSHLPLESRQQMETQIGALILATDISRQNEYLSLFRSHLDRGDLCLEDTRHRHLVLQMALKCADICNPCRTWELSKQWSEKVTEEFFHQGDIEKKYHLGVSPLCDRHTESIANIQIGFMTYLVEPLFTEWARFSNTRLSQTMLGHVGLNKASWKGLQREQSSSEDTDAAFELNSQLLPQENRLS
Sequence of High affinity cGMP-specific 3',5'-cyclic phosphodiesterase 9A (O76083 whole entry): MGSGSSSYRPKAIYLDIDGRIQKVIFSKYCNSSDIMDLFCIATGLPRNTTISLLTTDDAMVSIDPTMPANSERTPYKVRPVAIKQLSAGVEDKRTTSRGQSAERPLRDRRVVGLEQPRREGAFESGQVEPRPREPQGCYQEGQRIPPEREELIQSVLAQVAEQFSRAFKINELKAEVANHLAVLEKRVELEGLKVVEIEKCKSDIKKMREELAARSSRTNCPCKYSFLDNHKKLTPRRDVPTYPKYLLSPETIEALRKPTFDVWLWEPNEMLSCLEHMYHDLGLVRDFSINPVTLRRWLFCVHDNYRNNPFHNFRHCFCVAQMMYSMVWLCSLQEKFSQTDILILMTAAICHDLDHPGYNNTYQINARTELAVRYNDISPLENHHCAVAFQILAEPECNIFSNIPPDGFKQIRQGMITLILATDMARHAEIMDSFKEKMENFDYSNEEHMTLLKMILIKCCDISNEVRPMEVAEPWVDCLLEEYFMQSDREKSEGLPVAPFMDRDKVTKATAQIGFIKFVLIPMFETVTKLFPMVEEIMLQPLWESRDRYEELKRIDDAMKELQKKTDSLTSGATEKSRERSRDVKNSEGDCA
Sequence of 3',5'-cyclic-AMP phosphodiesterase 4D (Q08499 whole entry): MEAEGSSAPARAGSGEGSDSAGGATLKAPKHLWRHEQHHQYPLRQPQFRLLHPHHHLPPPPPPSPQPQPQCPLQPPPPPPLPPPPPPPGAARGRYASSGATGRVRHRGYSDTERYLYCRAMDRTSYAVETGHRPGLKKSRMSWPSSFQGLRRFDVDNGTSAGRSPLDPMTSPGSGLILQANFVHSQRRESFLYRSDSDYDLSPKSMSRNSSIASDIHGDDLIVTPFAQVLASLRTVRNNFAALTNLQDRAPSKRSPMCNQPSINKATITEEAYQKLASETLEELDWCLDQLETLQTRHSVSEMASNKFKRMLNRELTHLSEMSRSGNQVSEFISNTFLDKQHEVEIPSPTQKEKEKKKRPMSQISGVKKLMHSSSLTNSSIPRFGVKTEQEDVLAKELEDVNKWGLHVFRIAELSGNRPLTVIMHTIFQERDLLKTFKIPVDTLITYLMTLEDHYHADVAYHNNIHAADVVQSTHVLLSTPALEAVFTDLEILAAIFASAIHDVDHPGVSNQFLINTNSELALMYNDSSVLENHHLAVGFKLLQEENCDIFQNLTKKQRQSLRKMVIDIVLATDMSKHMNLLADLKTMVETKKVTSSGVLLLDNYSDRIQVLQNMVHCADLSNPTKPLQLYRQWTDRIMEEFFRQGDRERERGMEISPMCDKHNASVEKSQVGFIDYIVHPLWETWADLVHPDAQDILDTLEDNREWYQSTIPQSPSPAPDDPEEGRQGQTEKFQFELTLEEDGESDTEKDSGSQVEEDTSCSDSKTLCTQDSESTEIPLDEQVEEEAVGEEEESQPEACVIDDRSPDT
Sequence of Dual 3',5'-cyclic-AMP and -GMP phosphodiesterase 11A (Q9HCR9 whole entry): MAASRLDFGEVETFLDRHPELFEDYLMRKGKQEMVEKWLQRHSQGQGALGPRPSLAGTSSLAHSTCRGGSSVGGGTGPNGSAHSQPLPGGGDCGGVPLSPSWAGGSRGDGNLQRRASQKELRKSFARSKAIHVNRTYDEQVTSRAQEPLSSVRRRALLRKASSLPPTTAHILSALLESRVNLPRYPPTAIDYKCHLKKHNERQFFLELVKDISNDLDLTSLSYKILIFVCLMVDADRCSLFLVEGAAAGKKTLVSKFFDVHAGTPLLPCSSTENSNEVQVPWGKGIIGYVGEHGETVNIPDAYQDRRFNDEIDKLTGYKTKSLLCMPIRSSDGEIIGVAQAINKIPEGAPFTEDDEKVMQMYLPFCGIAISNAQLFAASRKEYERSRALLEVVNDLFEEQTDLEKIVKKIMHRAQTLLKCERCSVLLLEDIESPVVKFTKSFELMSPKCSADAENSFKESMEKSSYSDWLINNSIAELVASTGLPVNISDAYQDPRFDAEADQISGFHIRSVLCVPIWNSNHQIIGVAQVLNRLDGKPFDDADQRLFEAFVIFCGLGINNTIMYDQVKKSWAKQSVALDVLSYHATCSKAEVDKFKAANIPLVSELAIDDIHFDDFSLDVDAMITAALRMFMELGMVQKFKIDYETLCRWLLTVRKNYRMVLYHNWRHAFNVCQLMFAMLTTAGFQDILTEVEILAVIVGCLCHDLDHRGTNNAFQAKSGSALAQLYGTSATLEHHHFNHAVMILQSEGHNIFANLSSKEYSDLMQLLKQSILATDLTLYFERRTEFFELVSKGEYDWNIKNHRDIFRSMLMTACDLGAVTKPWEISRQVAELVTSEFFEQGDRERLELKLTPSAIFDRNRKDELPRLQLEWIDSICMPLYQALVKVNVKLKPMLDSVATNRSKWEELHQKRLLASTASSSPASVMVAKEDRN
Sequence of cGMP-inhibited 3',5'-cyclic phosphodiesterase 3B (Q13370 whole entry): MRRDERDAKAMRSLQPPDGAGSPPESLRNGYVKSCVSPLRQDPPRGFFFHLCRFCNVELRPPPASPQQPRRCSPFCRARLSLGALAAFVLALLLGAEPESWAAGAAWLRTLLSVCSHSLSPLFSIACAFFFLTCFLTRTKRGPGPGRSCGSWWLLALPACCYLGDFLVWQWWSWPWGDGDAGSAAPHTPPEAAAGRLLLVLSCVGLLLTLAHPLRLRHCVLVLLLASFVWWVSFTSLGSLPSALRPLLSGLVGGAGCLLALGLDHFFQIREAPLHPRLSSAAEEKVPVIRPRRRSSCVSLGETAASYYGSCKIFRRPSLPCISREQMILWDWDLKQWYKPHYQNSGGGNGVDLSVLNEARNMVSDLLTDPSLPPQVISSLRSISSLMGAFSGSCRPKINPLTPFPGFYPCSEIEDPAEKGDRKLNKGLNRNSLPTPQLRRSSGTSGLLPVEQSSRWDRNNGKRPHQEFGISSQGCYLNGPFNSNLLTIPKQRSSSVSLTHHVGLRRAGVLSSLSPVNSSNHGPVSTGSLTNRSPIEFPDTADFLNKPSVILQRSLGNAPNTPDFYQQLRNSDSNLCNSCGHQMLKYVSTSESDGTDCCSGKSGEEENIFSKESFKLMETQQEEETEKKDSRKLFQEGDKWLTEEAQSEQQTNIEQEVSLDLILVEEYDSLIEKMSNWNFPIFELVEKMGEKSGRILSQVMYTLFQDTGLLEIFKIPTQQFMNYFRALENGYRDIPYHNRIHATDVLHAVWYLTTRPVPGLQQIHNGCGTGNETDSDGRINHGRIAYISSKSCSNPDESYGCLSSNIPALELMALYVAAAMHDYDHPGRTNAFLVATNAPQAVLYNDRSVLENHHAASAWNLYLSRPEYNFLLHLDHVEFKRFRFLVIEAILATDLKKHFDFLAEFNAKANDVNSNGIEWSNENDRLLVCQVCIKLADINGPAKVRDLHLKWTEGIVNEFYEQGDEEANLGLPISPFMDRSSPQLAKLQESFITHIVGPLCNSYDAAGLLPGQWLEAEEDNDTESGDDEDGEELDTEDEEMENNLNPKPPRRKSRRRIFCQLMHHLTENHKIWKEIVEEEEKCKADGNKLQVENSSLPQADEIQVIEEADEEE
Sequence of CYP2C19 (P33261 whole entry): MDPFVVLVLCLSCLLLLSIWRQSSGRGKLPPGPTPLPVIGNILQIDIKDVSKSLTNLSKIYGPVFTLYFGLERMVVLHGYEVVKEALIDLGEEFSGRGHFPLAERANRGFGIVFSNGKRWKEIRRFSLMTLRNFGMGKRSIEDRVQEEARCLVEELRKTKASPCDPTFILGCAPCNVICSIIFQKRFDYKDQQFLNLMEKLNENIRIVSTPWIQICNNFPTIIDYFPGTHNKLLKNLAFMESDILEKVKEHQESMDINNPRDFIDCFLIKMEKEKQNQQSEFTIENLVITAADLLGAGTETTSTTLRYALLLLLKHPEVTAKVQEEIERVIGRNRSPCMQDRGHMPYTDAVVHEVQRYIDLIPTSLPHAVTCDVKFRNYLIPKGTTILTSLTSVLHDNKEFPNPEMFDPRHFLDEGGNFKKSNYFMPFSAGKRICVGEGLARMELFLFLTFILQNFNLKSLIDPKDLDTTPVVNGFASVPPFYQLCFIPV
Sequence of CYP2C9 (P11712 whole entry): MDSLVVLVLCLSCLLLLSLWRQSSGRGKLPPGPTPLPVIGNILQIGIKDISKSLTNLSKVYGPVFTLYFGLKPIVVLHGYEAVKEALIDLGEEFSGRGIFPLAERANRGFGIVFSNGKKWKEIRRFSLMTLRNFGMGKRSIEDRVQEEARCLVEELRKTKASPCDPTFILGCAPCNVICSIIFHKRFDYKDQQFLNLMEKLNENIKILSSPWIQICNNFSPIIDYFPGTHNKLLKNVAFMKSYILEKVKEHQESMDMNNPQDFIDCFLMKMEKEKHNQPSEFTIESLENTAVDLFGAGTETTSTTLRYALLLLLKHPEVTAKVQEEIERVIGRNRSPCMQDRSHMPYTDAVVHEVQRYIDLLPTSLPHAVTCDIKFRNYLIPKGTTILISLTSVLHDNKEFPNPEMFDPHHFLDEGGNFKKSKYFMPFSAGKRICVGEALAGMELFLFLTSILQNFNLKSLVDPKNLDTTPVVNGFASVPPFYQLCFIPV

SMILES: COCCOc1ccc(Cl)c(-c2nnc3c(C)nc4ccncc4n23)c1
- metabolised at 0.25 h, 1 µM [1]: 18%
- metabolised at 0.25 h, 1 µM [2]: 5%
- concentration at 1 h [3]: 801 ng/g
- fraction unbound at 5 h [4]: 0.17
- IC50 [5]: 9.12 µM
- Kp at 1 h [6]: 0.44

SMILES: CCCOCc1ccc(Cl)c(-c2nnc3c(C)nc4ccncc4n23)c1
- metabolised at 0.25 h, 1 µM [1]: 98%
- metabolised at 0.25 h, 1 µM [2]: 78%
- concentration at 1 h [3]: 895 ng/g
- fraction unbound at 5 h [4]: 0.1
- IC50 [5]: 3.89 µM
- Kp at 1 h [6]: 0.98

SMILES: Cc1nc2ccncc2n2c(-c3cc(OC(F)(F)F)ccc3Cl)nnc12
- metabolised at 0.25 h, 1 µM [1]: 11%
- metabolised at 0.25 h, 1 µM [2]: 3%
- IC50 [5]: 8.91 µM

SMILES: Cc1nc2ccncc2n2c(-c3ccccc3Cl)nnc12
- solubility [7]: 4000 µg/mL (≈ 13.5 mM)
- solubility [8]: > 1000 µM
- inhibition at 5 µM (CYP2C19): < 50%
- inhibition at 5 µM (CYP2C9): < 50%
- metabolised at 0.25 h, 1 µM [1]: 13%
- metabolised at 0.25 h, 1 µM [2]: 7%
- Activity (Salmonella typhimurium): Non-toxic
- IC50 [9]: 6.92 µM
- IC50 [10]: 5.89 µM
- pKa [11]: 2.7
- inhibition at 5 µM (CYP2D6): < 50%
- bioavailability [12]: 100%
- inhibition at 5 µM (CYP3A4): < 50%
- IC50 [13]: > 10 µM
- half-life [14]: 2.36 h
- Vd [15]: 1.02 L/kg
- concentration at 1 h [3]: 2730 ng/g
- AUC(0-inf) [16]: 1040 ng·h/mL
- Cmax [17]: 997 ng/mL
- ED50 (Rattus norvegicus): 21 mg/kg
- fraction unbound at 5 h [4]: > 0.3
- AUC(0-inf) [18]: 4230 ng·h/mL
- solubility [19]: 4000 µg/mL (≈ 13.5 mM)
- pKa [20]: 2.7
- clearance [21]: 38.7 mL/min/kg
- Vd [22]: 1.61 L/kg
- C0 [23]: 3020 ng/mL
- Tmax [24]: 1.17 h
- inhibition at 5 µM (CYP1A2): < 50%
- IC50 [25]: > 10 µM
- solubility kinetic at 4 h [26]: > 1000 µM
- IC50 [27]: > 10 µM
- IC50 (Phosphodiesterase 6): > 10 µM
- Kp at 1 h [6]: 0.65
- IC50 [28]: > 10 µM
- IC50 [29]: > 10 µM
- half-life [30]: 0.47 h

SMILES: CCCCOc1ccc(Cl)c(-c2nnc3c(C)nc4ccncc4n23)c1
- metabolised at 0.25 h, 1 µM [1]: 98%
- metabolised at 0.25 h, 1 µM [2]: 34%
- concentration at 1 h [3]: 807 ng/g
- fraction unbound at 5 h [4]: 0.026
- Kp at 1 h [6]: 0.69
